Drawing on ChEMBL document CHEMBL1148827, “An investigation into the cytotoxicity and mode of action of some novel N-alkyl-substituted isatins” (J Med Chem, 2007), this text covers IC50 and Activity for 25 compounds.

Each structure is given as a SMILES string. Activity calls are given as the source filed them. The calls are words filed in the database; no cut-off is given here.

The test system of one test is MCF7. Put plainly: Cytotoxicity against human MCF7 cells by MTS assay after 24 hrs. The class given is functional, cell-based. As to conditions: MCF7, 24 h.
In test [1] the test system is U-937. Nature of the test: Cytotoxicity against human U937 cells by MTS assay after 24 hrs. The class given is functional, cell-based. As to conditions: U-937, 24 h.
The subject of test [2] is Jurkat. Nature of the test: Cytotoxicity against human Jurkat cells by MTS assay after 24 hrs. The class given is functional, cell-based. Background: Formazan colour is commonly taken as a measure of viable cells.
The test system of test [3] is U-937. Put plainly: Effect on U937 cell morphology assessed as irregular membrane protrusions at 0.39 ug/ml after 24 hrs. The class given is functional, cell-based. As to conditions: Homo sapiens. An outline of the steps:
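U937 cells (1.0 × 10⁴) exposed to compounds at 0.39 µg/mL for 24 h, with DMSO vehicle as control. Examined by brightfield light microscopy at 1000× magnification.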

Test [4] can be described thus: Cytotoxicity against human […] cells by MTS assay after 24 hrs. The class given is functional, cell-based.
A further test deals with A-375. Put plainly: Cytotoxicity against human A375 cells by MTS assay after 24 hrs. As to conditions: A-375, 24 h. It is filed as functional, cell-based.
In a further test the test system is HCT-116. Put plainly: Cytotoxicity against human HCT116 cells by MTS assay after 24 hrs. It is filed as functional, cell-based. As to conditions: HCT-116, 24 h.
For the next test, the system named is PC-3. Put plainly: Cytotoxicity against human PC3 cells by MTS assay after 24 hrs. The class given is functional, cell-based. As to conditions: PC-3, 24 h.
Test [5] concerns U-937. Put plainly: Cell cycle arrest in human U937 cells assessed as increase in S and sub G1 phase accumulation at 2 uM. The class given is functional, cell-based. An outline of the steps:
(§1)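 U937 cells treated 4 h or 24 h against DMSO vehicle, with 0.5 µM vinblastine sulfate as reference. Cells (2.0 × 10⁴) fixed in ice-cold 70% ethanol at -20 °C for 30 min to overnight. Stained 30 min at 37 °C with 40 µg/mL PI plus 100 µg/mL RNase A in PBS pH 7.4. DNA content read by flow cytometry and cell-cycle phase proportions calculated.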

The next test is filed under the species Bos taurus. Nature of the test: Inhibition of bovine neuronal tubulin polymerization at 10 uM. An outline of the steps: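 Polymerization followed 1 h at 37 °C by fluorescence, ex 360 ± 10 nm / em 440 ± 10 nm. Duplicate wells.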
In test [6] the test system is U-937. Nature of the test: Cell cycle arrest in human U937 cells assessed as increase in S and sub G1 phase accumulation at 1 uM. The class given is functional, cell-based. An outline of the steps: as §1
For test [7], the system named is Jurkat. Nature of the test: Activation of caspase in Jurkat cells after 5 hrs relative to staurosporine. The class given is cell-based. As to conditions: Homo sapiens. An outline of the steps: (§2)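 Cells exposed to test compound for 5 h at 37 °C; 2 µM staurosporine as positive control. Apo-ONE homogeneous caspase-3/7 reagent then added for 1 h at room temperature. Fluorescence read at excitation 485 nm, emission 520 nm. Values normalized to staurosporine. Means ± SE of one representative experiment run in triplicate.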

Test [8] relates to U-937. Put plainly: Activation of caspase in U937 cells after 5 hrs relative to staurosporine. The class given is cell-based. As to conditions: Homo sapiens. An outline of the steps:
as §2

In test [9] the test system is U-937. Put plainly: Effect on stability of microtubules in U937 cells assessed as alteration of microtubule organisation at 1.7 uM after 24 hrs. It is filed as functional, cell-based. As to conditions: Homo sapiens. An outline of the steps: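 U937 cells (2.2 × 10⁵/mL) seeded, held 24 h, then exposed 24 h to 0.78 µg/mL (1.7 µM) compound. Controls: 2 µM vinblastine or 2.5% DMSO. […] Cells washed in PBS and imaged by confocal microscopy, excitation 488 nm, emission 500–540 nm.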

The next test deals with Tubulin. Put plainly: Displacement of [3H]colchicine from tubulin by scintillation proximity assay. The class given is protein-complex assay, Homo sapiens. On the technique in general: In a radioligand displacement assay an active substance lowers the binding of a labelled ligand.

One may read the IC50 as the concentration at which inhibition is half-maximal. Higher therefore signals weaker potency. On to `O=C1C(=O)N(Cc2ccccc2[N+](=O)[O-])c2c(Br)cc(Br)cc21`, for which the IC50 in the test with MCF7 came to 3180 nM; with U-937 [1] it was 2270 nM.

Regarding `COc1ccc(CN2C(=O)C(=O)c3ccc(Br)cc32)cc1`, the IC50 in the test with U-937 [1] is 34100 nM.

With `COCCN1C(=O)C(=O)c2cc(Br)cc(Br)c21`, the IC50 stood at 6670 nM with MCF7, 8950 nM in the test with Jurkat [2] and 3440 nM with U-937 [1].

On to `CC(C)(C)c1ccc(CN2C(=O)C(=O)c3cc(Br)cc(Br)c32)cc1`, for which the IC50 in the test on MCF7 stood at 2640 nM; with Jurkat [2], 660 nM; in [4], 980 nM; in the test with A-375 it was 890 nM; in the test on U-937 [1] it was 1130 nM; with HCT-116, 1660 nM. The same compound came in with an IC50 with PC-3 of 3060 nM. In the test on U-937 [3], the outcome was Active.

On to `COc1cccc(CN2C(=O)C(=O)c3cc(Br)cc(Br)c32)c1`, for which the IC50 stood at 2350 nM in the test with MCF7, 2000 nM with Jurkat [2] and 1760 nM in the test on U-937 [1].

As to `CC(C)CCN1C(=O)C(=O)c2cc(Br)cc(Br)c21`, the IC50 in the test on MCF7 was 7490 nM; in the test on Jurkat [2] it was 3470 nM; with U-937 [1] it was 2400 nM. For the same compound, the result in the test with U-937 [3] was Active.

For `O=C1C(=O)N(Cc2ccc(Cl)cc2)c2c(Br)cc(Br)cc21`, the IC50 in the test with MCF7 came out at 3870 nM; in the test with Jurkat [2] it was 500 nM; in test [4], 2770 nM; with A-375, 1680 nM; in the test with U-937 [1], 980 nM; with HCT-116, 1840 nM. The IC50 in the test on PC-3 worked out at 2170 nM.

As to `O=C1C(=O)N(Cc2ccc(C(F)(F)F)cc2)c2cc(Br)ccc21`, the IC50 in the test on Jurkat [2] and in the test with U-937 [1] was 5210 nM throughout.

Take `Cc1ccc(CN2C(=O)C(=O)c3cc(Br)cc(Br)c32)cc1`: the IC50 in the test on MCF7 was determined as 11000 nM; in the test on Jurkat [2] it was 490 nM; in [4] it was 1910 nM; with A-375, 2000 nM; in the test on U-937 [1], 490 nM; in the test with HCT-116, 1220 nM. Besides, half-maximal inhibition with PC-3 (IC50) required 4570 nM. The outcome with U-937 [5], in the test listed under Bos taurus and with U-937 [6] was Active.

In the case of `O=C1C(=O)N(Cc2ccc(C(F)(F)F)cc2)c2c(Br)cc(Br)cc21`, the IC50 came to 7130 nM with MCF7; 690 nM with Jurkat [2]; 540 nM in test [4]; 1250 nM in the test with A-375; 800 nM with U-937 [1]; 840 nM with HCT-116. In the test on PC-3, this compound showed an IC50 of 1170 nM. The outcome with Jurkat [7], in the test on U-937 [5], with U-937 [8], in the test listed under Bos taurus, in the test on U-937 [6] and in the test with U-937 [9] was Active.

`CC[C@]1(O)C[C@@H]2CN(CCc3c([nH]c4ccccc34)[C@@](C(=O)OC)(c3cc4c(cc3OC)N(C)[C@H]3[C@@](O)(C(=O)OC)[C@H](OC(C)=O)[C@]5(CC)C=CCN6CC[C@]43[C@@H]65)C2)C1` [VINBLASTINE] registered an IC50 in the test with U-937 [1] of 6880 nM.

For `O=C(O)c1ccc(CN2C(=O)C(=O)c3cc(Br)cc(Br)c32)cc1`, the IC50 in the test on MCF7, in the test on Jurkat [2] and in the test on U-937 [1] was > 14200 nM in each case.

As for `O=C1C(=O)N(Cc2ccc(Br)cc2)c2c(Br)cc(Br)cc21`, the IC50 in the test on MCF7 was 5270 nM; in the test with Jurkat [2] it was 630 nM; in test [4], 1900 nM; with A-375, 1220 nM; with U-937 [1], 630 nM; with HCT-116, 530 nM. In the test with PC-3, this compound displayed an IC50 of 3440 nM.

In the test with U-937 [1], `COc1ccc(CN2C(=O)C(=O)c3cccc(Br)c32)cc1` yielded an IC50 of 17600 nM.

Consider `O=C1C(=O)N(Cc2ccccc2)c2c(Br)cc(Br)cc21`, for which the values for the IC50 in the test on MCF7, in the test on Jurkat [2] and in the test with U-937 [1] were 7090 nM, 1140 nM and 1140 nM, respectively.

In the case of `COC(=O)c1ccc(CN2C(=O)C(=O)c3cc(Br)cc(Br)c32)cc1`, the IC50 turned out to be 9050 nM in the test with MCF7, 1190 nM with Jurkat [2] and 1190 nM in the test with U-937 [1].

As for `COc1ccc(CN2C(=O)C(=O)c3c(Br)cccc32)cc1`, the IC50 with U-937 [1] is > 36100 nM.

As to `O=C1C(=O)N(Cc2ccc(-c3ccccc3)cc2)c2c(Br)cc(Br)cc21`, the IC50 in the test with MCF7 was determined as 4880 nM; with Jurkat [2] it was 740 nM; in test [4], 2060 nM; with A-375, 1190 nM; with U-937 [1] it was 760 nM; with HCT-116, 830 nM. For the same compound, in the test on PC-3, the IC50 stood at 3420 nM. Further, in the test filed under Bos taurus, the result was Active.

For the compound `O=C1C(=O)N(Cc2ccc(I)cc2)c2c(Br)cc(Br)cc21`, the concentration for half-maximal inhibition (IC50) in the test on MCF7 was determined as 4220 nM; with Jurkat [2], 580 nM; in [4] it was 2920 nM; in the test on A-375 it was 2400 nM; in the test with U-937 [1], 2300 nM; in the test on HCT-116, 3360 nM. For the same compound, 10900 nM corresponded to half-maximal inhibition in the test with PC-3 (IC50). In addition, the outcome with U-937 [3] was Active.

Consider `COc1ccc(CN2C(=O)C(=O)c3ccccc32)cc1`, for which, in the test with U-937 [1], the IC50 was > 46800 nM.

`O=C1C(=O)N(C/C=C/c2ccccc2)c2c(Br)cc(Br)cc21`: the IC50 in the test with MCF7 worked out at 7810 nM; with Jurkat [2], 1420 nM; in the test with U-937 [1], 2370 nM. Also, the outcome with U-937 [3] and in the test filed under Bos taurus was Active.

Regarding `O=C1C(=O)N(Cc2ccc([N+](=O)[O-])cc2)c2c(Br)cc(Br)cc21`, the IC50 came to 4320 nM in the test on MCF7; 890 nM in the test on Jurkat [2]; 2750 nM in test [4]; 2500 nM in the test with A-375; 890 nM in the test with U-937 [1]; 2700 nM in the test on HCT-116.

`COc1ccc(CN2C(=O)C(=O)c3cc(Br)ccc32)cc1`: the IC50 in the test with U-937 [1] is > 36100 nM.

As to `COc1cc(-c2ccc3c(c2)NC(=O)/C3=C\c2ccc[nH]2)ccc1O`, the IC50 at Tubulin is 130 nM.

`C=CCN1C(=O)C(=O)c2cc(Br)cc(Br)c21` gave an IC50 in the test on U-937 [1] of 6670 nM.
